According to ChEMBL document CHEMBL3588757, “Structure-based design, synthesis and biological testing of piperazine-linked bis-epipodophyllotoxin etoposide analogs” (Bioorg Med Chem, 2015):

Legend:
Assay type in all cases: functional
SF-268 [1] = assay: Cytotoxicity against human SF268 cells assessed as cell growth at 50 uM by SRB assay; settings: read-out: Activity
786-0 = assay: Cytotoxicity against human 786-0 cells assessed as cell growth at 50 uM by SRB assay; settings: read-out: Activity
A498 = assay: Cytotoxicity against human A498 cells assessed as cell growth at 50 uM by SRB assay; settings: read-out: Activity
CAKI-1 = assay: Cytotoxicity against human Caki1 cells assessed as cell growth at 50 uM by SRB assay; settings: read-out: Activity
BT-549 [2] = assay: Cytotoxicity against human BT549 cells assessed as cell growth at 50 uM by SRB assay; settings: read-out: Activity
SR [3] = assay: Cytotoxicity against human SR cells by SRB assay
Summary of the method: (§1)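 NCI-60 panel screen; 5-dose testing giving GI50 per cell line, plus a single 10 µM one-dose test. Method details not given beyond the NCI screen.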

HOP-92 = assay: Cytotoxicity against human HOP92 cells by SRB assay
Summary of the method: (§2)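 Measured in the NCI-60 human tumour cell line panel using five-dose testing. Growth was recorded at each dose for each cell line, and a GI50 was derived for each line.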

NCI-H226 [4] = assay: Cytotoxicity against human NCI-H226 cells by SRB assay; summary of the method: as §1
KM12 [5] = assay: Cytotoxicity against human KM12 cells by SRB assay; summary of the method: as §1
UACC-62 = assay: Cytotoxicity against human UACC62 cells by SRB assay; summary of the method: as §1
OVCAR-8 [6] = assay: Cytotoxicity against human OVCAR8 cells by SRB assay; summary of the method: as §1
RXF 393 = assay: Cytotoxicity against human RXF393 cells by SRB assay; summary of the method: as §1
MDA-MB-231 = assay: Cytotoxicity against human MDA-MB-231/ATCC cells by SRB assay; summary of the method: as §1
BT-549 [7] = assay: Cytotoxicity against human BT549 cells by SRB assay
MDA-MB-468 = assay: Cytotoxicity against human MDA-MB-468 cells by SRB assay; summary of the method: as §1
NCI-H460 = assay: Cytotoxicity against human NCI-H460 cells assessed as cell growth at 0.005 uM by SRB assay; settings: read-out: Activity
NCI-H522 = assay: Cytotoxicity against human NCI-H522 cells assessed as cell growth at 0.005 uM by SRB assay; settings: read-out: Activity
KM12 [8] = assay: Cytotoxicity against human KM12 cells assessed as cell growth at 0.005 uM by SRB assay; settings: read-out: Activity
SF-268 [9] = assay: Cytotoxicity against human SF268 cells assessed as cell growth at 0.005 uM by SRB assay; settings: read-out: Activity
SNB-19 [10] = assay: Cytotoxicity against human SNB19 cells assessed as cell growth at 0.005 uM by SRB assay; settings: read-out: Activity
M14 = assay: Cytotoxicity against human M14 cells assessed as cell growth at 0.005 uM by SRB assay; settings: read-out: Activity
SK-MEL-28 = assay: Cytotoxicity against human SK-MEL-28 cells assessed as cell growth at 0.005 uM by SRB assay; settings: read-out: Activity
OVCAR-8 [11] = assay: Cytotoxicity against human OVCAR8 cells assessed as cell growth at 0.005 uM by SRB assay; settings: read-out: Activity
TK-10 [12] = assay: Cytotoxicity against human TK10 cells assessed as cell growth at 0.005 uM by SRB assay; settings: read-out: Activity
T47D [13] = assay: Cytotoxicity against human T47D cells assessed as cell growth at 0.005 uM by SRB assay; settings: read-out: Activity
SR [14] = assay: Cytotoxicity against human SR cells assessed as cell growth at 0.05 uM by SRB assay; settings: read-out: Activity
COLO 205 [15] = assay: Cytotoxicity against human COLO205 cells assessed as cell growth at 0.05 uM by SRB assay; settings: read-out: Activity
SK-MEL-5 = assay: Cytotoxicity against human SK-MEL-5 cells assessed as cell growth at 0.05 uM by SRB assay; settings: read-out: Activity
ACHN = assay: Cytotoxicity against human ACHN cells assessed as cell growth at 0.05 uM by SRB assay; settings: read-out: Activity
TK-10 [16] = assay: Cytotoxicity against human TK10 cells assessed as cell growth at 0.05 uM by SRB assay; settings: read-out: Activity
T47D [17] = assay: Cytotoxicity against human T47D cells assessed as cell growth at 0.05 uM by SRB assay; settings: read-out: Activity
MOLT-4 = assay: Cytotoxicity against human MOLT4 cells assessed as cell growth at 0.5 uM by SRB assay; settings: read-out: Activity
NCI-H23 [18] = assay: Cytotoxicity against human NCI-H23 cells assessed as cell growth at 0.5 uM by SRB assay; settings: read-out: Activity
SNB-19 [19] = assay: Cytotoxicity against human SNB19 cells assessed as cell growth at 0.5 uM by SRB assay; settings: read-out: Activity
NCI-H226 [20] = assay: Cytotoxicity against human NCI-H226 cells assessed as cell growth at 5 uM by SRB assay; settings: read-out: Activity
HCC 2998 = assay: Cytotoxicity against human HCC2998 cells assessed as cell growth at 5 uM by SRB assay; settings: read-out: Activity; summary of the method: as §2
KM12 [21] = assay: Cytotoxicity against human KM12 cells assessed as cell growth at 5 uM by SRB assay; settings: read-out: Activity
RPMI-8226 = assay: Cytotoxicity against human RPMI8226 cells assessed as cell growth at 50 uM by SRB assay; settings: read-out: Activity
NCI-H23 [22] = assay: Cytotoxicity against human NCI-H23 cells assessed as cell growth at 50 uM by SRB assay; settings: read-out: Activity
COLO 205 [23] = assay: Cytotoxicity against human COLO205 cells assessed as cell growth at 50 uM by SRB assay; settings: read-out: Activity
[24] = read-out: LC50 (the source's name)
[25] = read-out: pLC50 (the source's name) (converted)

## COc1cc([C@@H]2c3cc4c(cc3[C@@H](NC(=O)CN3CCN(CCCCCCCCCCN5CCN(CC(=O)N[C@@H]6c7cc8c(cc7[C@@H](c7cc(OC)c(O)c(OC)c7)[C@H]7C(=O)OC[C@@H]76)OCO8)CC5)CC3)[C@H]3COC(=O)[C@H]23)OCO4)cc(OC)c1O
SF-268 [1]
  growth at 50 µM: -40%
786-0
  growth at 50 µM: -78%
A498
  growth at 50 µM: -97%
CAKI-1
  growth at 50 µM: -97%
BT-549 [2]
  growth at 50 µM: -26%
SR [3]; read-out: GI50
  GI50: 0.232 µM
SR [3]; [24]
  CC50: > 50 µM
SR [3]; read-out: TGI
  TGI: 1.81 µM
SR [3]; read-out: pGI50 (converted)
  GI50: 0.229 µM
SR [3]; [25]
  CC50: > 50.1 µM
SR [3]; read-out: pTGI (converted)
  TGI: 1.82 µM
HOP-92; read-out: GI50
  GI50: 0.14 µM
HOP-92; [24]
  CC50: > 50 µM
HOP-92; read-out: TGI
  TGI: 2.58 µM
HOP-92; read-out: pGI50 (converted)
  GI50: 0.141 µM
HOP-92; [25]
  CC50: > 50.1 µM
HOP-92; read-out: pTGI (converted)
  TGI: 2.57 µM
NCI-H226 [4]; read-out: GI50
  GI50: 0.469 µM
NCI-H226 [4]; [24]
  CC50: 22.6 µM
NCI-H226 [4]; read-out: TGI
  TGI: 9.32 µM
NCI-H226 [4]; read-out: pGI50 (converted)
  GI50: 0.468 µM
NCI-H226 [4]; [25]
  CC50: 22.4 µM
NCI-H226 [4]; read-out: pTGI (converted)
  TGI: 9.33 µM
KM12 [5]; read-out: GI50
  GI50: 0.892 µM
KM12 [5]; [24]
  CC50: > 50 µM
KM12 [5]; read-out: TGI
  TGI: 2.95 µM
KM12 [5]; read-out: pGI50 (converted)
  GI50: 0.891 µM
KM12 [5]; [25]
  CC50: > 50.1 µM
KM12 [5]; read-out: pTGI (converted)
  TGI: 2.95 µM
UACC-62; read-out: GI50
  GI50: 7.23 µM
UACC-62; [24]
  CC50: > 50 µM
UACC-62; read-out: TGI
  TGI: 24.1 µM
UACC-62; read-out: pGI50 (converted)
  GI50: 7.24 µM
UACC-62; [25]
  CC50: > 50.1 µM
UACC-62; read-out: pTGI (converted)
  TGI: 24 µM
OVCAR-8 [6]; read-out: GI50
  GI50: 0.514 µM
OVCAR-8 [6]; [24]
  CC50: > 50 µM
OVCAR-8 [6]; read-out: TGI
  TGI: 2.2 µM
OVCAR-8 [6]; read-out: pGI50 (converted)
  GI50: 0.513 µM
OVCAR-8 [6]; [25]
  CC50: > 50.1 µM
OVCAR-8 [6]; read-out: pTGI (converted)
  TGI: 2.19 µM
RXF 393; read-out: GI50
  GI50: 0.791 µM
RXF 393; [24]
  CC50: > 50 µM
RXF 393; read-out: TGI
  TGI: 2.38 µM
RXF 393; read-out: pGI50 (converted)
  GI50: 0.794 µM
RXF 393; [25]
  CC50: > 50.1 µM
RXF 393; read-out: pTGI (converted)
  TGI: 2.4 µM
MDA-MB-231; read-out: GI50
  GI50: 0.958 µM
MDA-MB-231; [24]
  CC50: 18.3 µM
MDA-MB-231; read-out: TGI
  TGI: 2.28 µM
MDA-MB-231; read-out: pGI50 (converted)
  GI50: 0.955 µM
MDA-MB-231; [25]
  CC50: 18.2 µM
MDA-MB-231; read-out: pTGI (converted)
  TGI: 2.29 µM
BT-549 [7]; read-out: GI50
  GI50: 0.576 µM
BT-549 [7]; read-out: TGI
  TGI: 1.46 µM
BT-549 [7]; read-out: pGI50 (converted)
  GI50: 0.575 µM
BT-549 [7]; read-out: pTGI (converted)
  TGI: 1.48 µM
MDA-MB-468; read-out: GI50
  GI50: 0.844 µM
MDA-MB-468; [24]
  CC50: 16.9 µM
MDA-MB-468; read-out: TGI
  TGI: 2.62 µM
MDA-MB-468; read-out: pGI50 (converted)
  GI50: 0.851 µM
MDA-MB-468; [25]
  CC50: 17 µM
MDA-MB-468; read-out: pTGI (converted)
  TGI: 2.63 µM
NCI-H460
  growth at 0.005 µM: 91%
NCI-H522
  growth at 0.005 µM: 97%
KM12 [8]
  growth at 0.005 µM: 97%
SF-268 [9]
  growth at 0.005 µM: 97%
SNB-19 [10]
  growth at 0.005 µM: 99%
M14
  growth at 0.005 µM: 94%
SK-MEL-28
  growth at 0.005 µM: 96%
OVCAR-8 [11]
  growth at 0.005 µM: 101%
TK-10 [12]
  growth at 0.005 µM: 93%
T47D [13]
  growth at 0.005 µM: 94%
SR [14]
  growth at 0.05 µM: 85%
COLO 205 [15]
  growth at 0.05 µM: 90%
SK-MEL-5
  growth at 0.05 µM: 96%
ACHN
  growth at 0.05 µM: 88%
TK-10 [16]
  growth at 0.05 µM: 91%
T47D [17]
  growth at 0.05 µM: 81%
MOLT-4
  growth at 0.5 µM: 37%
NCI-H23 [18]
  growth at 0.5 µM: 25%
SNB-19 [19]
  growth at 0.5 µM: 42%
NCI-H226 [20]
  growth at 5 µM: 35%
HCC 2998
  growth at 5 µM: 29%
KM12 [21]
  growth at 5 µM: -22%
RPMI-8226
  growth at 50 µM: -13%
NCI-H23 [22]
  growth at 50 µM: -92%
COLO 205 [23]
  growth at 50 µM: -35%
